Measurements from ChEMBL document CHEMBL3259704, “Second generation steroidal 4-aminoquinolines are potent, dual-target inhibitors of the botulinum neurotoxin serotype A metalloprotease and P. falciparum malaria” (J Med Chem, 2014).
The source made the active and inactive calls. No cut-off for these calls is given here.

Legend:
[1] = Half life in mouse liver microsomes; type: ADME; settings: liver microsomes
[2] = biological target: Botulinum neurotoxin type A (Clostridium botulinum) (UniProt P0DPI0); assay: Inhibition of Clostridium botulinum recombinant BoNT/A light chain using N-terminal acetylated, C-terminal aminated SNAP-25 (187-203) as substrate at 20 uM by reverse-phase HPLC analysis
Sequence of Botulinum neurotoxin type A (Clostridium botulinum) (P0DPI0 2-448 limits assumed): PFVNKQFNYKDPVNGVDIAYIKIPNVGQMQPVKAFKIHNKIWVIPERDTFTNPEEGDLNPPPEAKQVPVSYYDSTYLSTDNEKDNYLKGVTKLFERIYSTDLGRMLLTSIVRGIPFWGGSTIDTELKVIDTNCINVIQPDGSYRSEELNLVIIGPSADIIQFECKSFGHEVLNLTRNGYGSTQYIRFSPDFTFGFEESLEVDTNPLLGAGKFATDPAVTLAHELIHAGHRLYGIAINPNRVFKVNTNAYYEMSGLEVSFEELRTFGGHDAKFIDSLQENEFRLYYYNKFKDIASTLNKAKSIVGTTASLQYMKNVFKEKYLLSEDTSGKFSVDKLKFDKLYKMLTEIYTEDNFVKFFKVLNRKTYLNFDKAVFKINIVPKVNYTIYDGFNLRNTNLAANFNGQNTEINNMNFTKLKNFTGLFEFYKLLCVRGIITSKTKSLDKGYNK
Outline: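 Recombinant BoNT/A LC with SNAP-25 187–203 peptide substrate in 40 mM HEPES–0.05% Tween, pH 7.3, with 0.5 mg/mL BSA and 50 μM excess Zn, at 37 °C. Quenched with TFA; reverse-phase HPLC product/substrate peak areas give percent inhibition, run in duplicate.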

HepG2 = assay: Cytotoxicity against human HepG2 cells assessed as cell viability after 48 hrs by MTT assay; type: cell-based; settings: HepG2, 48 h
Plasmodium falciparum [3] = assay: Antimalarial activity against CQ, MFQ-susceptible Plasmodium falciparum D6 clone Sierra 1/UNC isolate assessed as inhibition of parasite proliferation by MSF assay; type: functional, organism-based
Outline: (§1)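 SYBR Green I fluorescence (MSF) microtiter drug-sensitivity assay: malarial DNA content is the measure of in vitro parasite proliferation. Resistance index is the IC90 ratio of the resistant strain to D6.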

[4] = Half life in human liver microsomes; type: ADME; settings: liver microsomes
[5] = Selectivity index, ratio of IC50 for human HepG2 cells to IC50 for CQ, MFQ-susceptible Plasmodium falciparum D6 clone Sierra 1/UNC isolate; type: toxicity, cell-based; settings: read-out: Ratio IC50
Plasmodium falciparum [6] = assay: Antimalarial activity against CQ-resistant, MFQ-susceptible Plasmodium falciparum W2 clone Indochina 1 isolate assessed as inhibition of parasite proliferation by MSF assay; type: functional, organism-based; outline: as §1
[7] = Selectivity index, ratio of IC50 for human HepG2 cells to IC50 for CQ, MFQ-resistant Plasmodium falciparum TM91C235 clone Southeast asian isolate; type: toxicity, cell-based; settings: read-out: Ratio IC50
[8] = Selectivity index, ratio of IC50 for human HepG2 cells to IC50 for CQ-resistant, MFQ-susceptible Plasmodium falciparum W2 clone Indochina 1 isolate; type: toxicity, cell-based; settings: read-out: Ratio IC50
Plasmodium falciparum [9] = assay: Resistance index, ratio of IC50 for CQ, MFQ-resistant Plasmodium falciparum TM91C235 clone Southeast asian isolate to IC50 for CQ, MFQ-susceptible Plasmodium falciparum D6 clone Sierra 1/UNC isolate; type: functional
Plasmodium falciparum [10] = assay: Resistance index, ratio of IC50 for CQ-resistant, MFQ-susceptible Plasmodium falciparum W2 clone Indochina 1 isolate to IC50 for CQ, MFQ-susceptible Plasmodium falciparum D6 clone Sierra 1/UNC isolate; type: functional
Plasmodium falciparum [11] = assay: Antimalarial activity against CQ, MFQ-resistant Plasmodium falciparum TM91C235 clone Southeast asian isolate assessed as inhibition of parasite proliferation by MSF assay; type: functional, organism-based; outline: as §1
[12] = biological target: Botulinum neurotoxin type A (Clostridium botulinum, UniProt P0DPI0); assay: Inhibition of Clostridium botulinum recombinant BoNT/A light chain using N-terminal acetylated, C-terminal aminated SNAP-25 (187-203) as substrate by reverse-phase HPLC analysis
Sequence of Botulinum neurotoxin type A (P0DPI0 2-448 limits assumed): as above
Outline: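 Same HPLC LC cleavage assay (pH 7.3 HEPES/Tween, BSA, excess Zn, 37 °C). […] Ki comes from velocity versus substrate at several inhibitor levels, globally fit to a competitive model.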

PBMC = assay: Cytotoxicity against human PBMC assessed as inhibition of cell survival after 72 hrs; type: cell-based
Outline: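 PBMC from heparinized healthy-donor blood (Histopaque) in RPMI-1640 with 10% FCS and PHA stimulation, 200 000 cells/well, with compounds in DMSO, 72 h at 37 °C, 6% CO2.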

Plasmodium falciparum [13] = assay: Resistance index, ratio of IC90 for CQ-resistant, MFQ-susceptible Plasmodium falciparum W2 clone Indochina 1 isolate to IC90 for CQ, MFQ-susceptible Plasmodium falciparum D6 clone Sierra 1/UNC isolate; type: functional; outline: as §1
Plasmodium falciparum [14] = assay: Resistance index, ratio of IC90 for CQ, MFQ-resistant Plasmodium falciparum TM91C235 clone Southeast asian isolate to IC90 for CQ, MFQ-susceptible Plasmodium falciparum D6 clone Sierra 1/UNC isolate; type: functional; outline: as §1
Plasmodium berghei = assay: Antimalarial activity against Plasmodium berghei infected in ICR mouse assessed as host survival at 40 to 160 mg/kg/day, po administered on day 3, 4 and 5 post-infection measured on day 13 after infection; type: functional, organism-based
Mus musculus = assay: Toxicity in ICR mouse infected with Plasmodium berghei assessed as tissue damage at 40 to 160 mg/kg/day, po administered on day 3, 4 and 5 post-infection; type: organism-based; parameters: route oral; settings: in vivo

Row | SMILES | half-life [1] [h] | inhibition [2] [%] | IC50 (HepG2) [nM] | IC50 (Plasmodium falciparum [3]) [nM] | half-life [4] [h] | selectivity ratio [5] | IC50 (Plasmodium falciparum [6]) [nM] | selectivity ratio [7] | selectivity ratio [8] | IC50 (Plasmodium falciparum [11]) [nM] | IC50 [12] [nM] | further results
1 | CC(=O)O[C@H]1C[C@H]2[C@@H]([C@H](OC(C)=O)C[C@@H]3C[C@H](N(C)C)CC[C@@]32C)[C@@H]2CC[C@H]([C@H](C)CCCNCCNc3ccnc4cc(Cl)ccc34)[C@@]12C | 1 | 93.5 | 14100 | 42.3 | 1 | 333 | 19.7 | 435 | 714 | 32.4 | 1020 | Ratio IC50 (Plasmodium falciparum [9]): 0.77; Ratio IC50 (Plasmodium falciparum [10]): 47
2 | CC(=O)O[C@H]1C[C@H]2[C@@H]([C@H](OC(C)=O)C[C@@H]3C[C@H](N)CC[C@@]32C)[C@@H]2CC[C@H]([C@H](C)CCCN(C)CCNc3ccnc4cc(Cl)ccc34)[C@@]12C | 1 | 89.5 | 14400 | 3.6 | 1 | 4000 | 2.88 | 2330 | 4990 | 6.18 | 1140 | IC50 (PBMC): 2590 nM; Ratio (Plasmodium falciparum [13]): 0.84; IC90 (Plasmodium falciparum [3]): 4.46 nM; Ratio (Plasmodium falciparum [14]): 2.06; IC90 (Plasmodium falciparum [6]): 3.74 nM; Activity (Plasmodium berghei): inactive; IC90 (Plasmodium falciparum [11]): 9.2 nM; Activity (Mus musculus): Non-toxic
